How the values were obtained:
[1] = tested on: Rattus norvegicus; experiment: Antiinflammatory activity in albino rat assessed as inhibition of carrageenan-induced paw edema at 0.029 mmol/kg, po after 3 hrs relative to control; assay type: functional
Method in brief: (§1)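 Adult albino rats of either sex, 120–150 g, six per group. Compounds at 0.029 mmol/kg suspended in saline with a few drops of Tween 80 and given by oral stomach tube. After 1 h, 0.1 ml of freshly prepared 1% carrageenan in saline injected subplantar into the right hind paw. Paw thickness measured at 1–4 h; % edema inhibition versus control; mean ± SEM; ANOVA.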

[2] = tested on: Rattus norvegicus; experiment: Antiinflammatory activity in albino rat assessed as inhibition of carrageenan-induced paw edema at 0.029 mmol/kg, po after 1 hr relative to control; assay type: functional; method in brief: as §1
[3] = tested on: Rattus norvegicus; experiment: Antiinflammatory activity in albino rat assessed as inhibition of carrageenan-induced paw edema at 0.029 mmol/kg, po after 4 hrs relative to control; assay type: functional; method in brief: as §1
[4] = tested on: Rattus norvegicus; experiment: Antiinflammatory activity in albino rat assessed as inhibition of carrageenan-induced paw edema at 0.029 mmol/kg, po after 4 hrs relative to indomethacin; assay type: functional
Method in brief: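 Rat carrageenan paw edema: oral 0.029 mmol/kg in saline/Tween 80, 1 h before subplantar 0.1 ml 1% carrageenan into the right hind paw; six rats per group. Potency is % inhibition of the test compound divided by % inhibition of indomethacin at 4 h.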

[5] = tested on: Rattus norvegicus; experiment: Gastrointestinal toxicity in albino rat assessed as ulcerogenic index at 0.029 mmol/kg, po after 5 hrs; assay type: organism-based; conditions: in vivo
Method in brief: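 Adult albino rats of either sex (120–150 g), 6 per group, got the test compounds orally by stomach tube as a suspension in saline with a few drops of tween 80. They were the same rats used in the carrageenan paw-edema test. Stomachs were then opened along the great curvature and examined for lesions or bleeding. Ulceration was recorded as the number of rats with ulcers out of 6.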

[6] = tested on: Rattus norvegicus; experiment: Antiinflammatory activity in albino rat assessed as inhibition of carrageenan-induced paw edema at 0.029 mmol/kg, po after 2 hrs relative to control; assay type: functional; method in brief: as §1
[7] = tested on: Mus musculus; experiment: Analgesic activity in albino mouse assessed as decrease in acetic acid-induced writhing at 7.63 mg/kg, po administered 1 hr prior to acetic acid challenge relative to control; assay type: functional
Method in brief: (§2)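 Albino mice of either sex, 18–22 g, six per group. Test agents suspended in saline with a few drops of Tween 80 and given by oral stomach tube; controls handled identically without drug. After 1 h, 0.3 ml of 1% acetic acid ip. Writhing contractions counted for 30 min, starting 5 min after injection. % protection versus control mean; mean ± SEM; one-way ANOVA with post hoc test.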

[8] = tested on: Mus musculus; experiment: Analgesic activity in albino mouse assessed as decrease in acetic acid-induced writhing at 8.33 mg/kg, po administered 1 hr prior to acetic acid challenge relative to control; assay type: functional; method in brief: as §2
[9] = tested on: Mus musculus; experiment: Analgesic activity in albino mouse assessed as decrease in acetic acid-induced writhing at 0.8 mg/kg, po administered 1 hr prior to acetic acid challenge; assay type: functional; method in brief: as §2
[10] = tested on: Mus musculus; experiment: Analgesic activity in albino mouse assessed as decrease in acetic acid-induced writhing at 1 mg/kg, po administered 1 hr prior to acetic acid challenge; assay type: functional; method in brief: as §2
[11] = tested on: Mus musculus; experiment: Analgesic activity in po dosed albino mouse assessed as decrease in acetic acid-induced writhing administered 1 hr prior to acetic acid challenge; assay type: functional, organism-based; method in brief: as §2
[12] = tested on: Mus musculus; experiment: Analgesic activity in albino mouse assessed as decrease in acetic acid-induced writhing at 0.4 mg/kg, po administered 1 hr prior to acetic acid challenge; assay type: functional; method in brief: as §2
[13] = tested on: Mus musculus; experiment: Analgesic activity in albino mouse assessed as decrease in acetic acid-induced writhing at 2 mg/kg, po administered 1 hr prior to acetic acid challenge; assay type: functional; method in brief: as §2
[14] = tested on: Mus musculus; experiment: Analgesic activity in albino mouse assessed as decrease in acetic acid-induced writhing at 8 mg/kg, po administered 1 hr prior to acetic acid challenge; assay type: functional; method in brief: as §2
[15] = tested on: Mus musculus; experiment: Analgesic activity in albino mouse assessed as decrease in acetic acid-induced writhing at 8.68 mg/kg, po administered 1 hr prior to acetic acid challenge relative to control; assay type: functional; method in brief: as §2
[16] = tested on: Mus musculus; experiment: Analgesic activity in albino mouse assessed as decrease in acetic acid-induced writhing at 4 mg/kg, po administered 1 hr prior to acetic acid challenge; assay type: functional; method in brief: as §2
[17] = tested on: Mus musculus; experiment: Analgesic activity in albino mouse assessed as decrease in acetic acid-induced writhing at 9 mg/kg, po administered 1 hr prior to acetic acid challenge relative to control; assay type: functional; method in brief: as §2
[18] = tested on: Mus musculus; experiment: Analgesic activity in albino mouse assessed as decrease in acetic acid-induced writhing at 11.49 mg/kg, po administered 1 hr prior to acetic acid challenge relative to control; assay type: functional; method in brief: as §2
[19] = tested on: Rattus norvegicus; experiment: Antiinflammatory activity in albino rat assessed as inhibition of carrageenan-induced paw edema at 25 mg/kg, po; assay type: functional
Method in brief: (§3)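 Rat carrageenan paw edema with oral dosing at 10, 15, 20 and 25 mg/kg, suspended in saline with Tween 80, 1 h before subplantar 0.1 ml 1% carrageenan into the right hind paw. % edema inhibition versus control at each dose; IC50 (mg/kg) derived from these four doses.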

[20] = tested on: Rattus norvegicus; experiment: Antiinflammatory activity in po dosed albino rat assessed as inhibition of carrageenan-induced paw edema; assay type: functional, organism-based
Method in brief: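 Adult albino rats of either sex, 120–150 g, groups of 6. Compound suspended in saline with a few drops of tween 80, given by oral stomach tube 1 h before subplantar injection of freshly prepared 1% carrageenan (0.1 ml) in saline into right hind paw. Paw thickness read at 1–4 h; % edema inhibition versus carrageenan control; mean ± SEM, one-way ANOVA with post hoc test.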

[21] = tested on: Rattus norvegicus; experiment: Antiinflammatory activity in albino rat assessed as inhibition of carrageenan-induced paw edema at 10 mg/kg, po; assay type: functional; method in brief: as §3
[22] = tested on: Rattus norvegicus; experiment: Antiinflammatory activity in albino rat assessed as inhibition of carrageenan-induced paw edema at 20 mg/kg, po; assay type: functional; method in brief: as §3
[23] = tested on: Mus musculus; experiment: Analgesic activity in albino mouse assessed as decrease in acetic acid-induced writhing at 7.69 mg/kg, po administered 1 hr prior to acetic acid challenge relative to control; assay type: functional; method in brief: as §2
[24] = tested on: Rattus norvegicus; experiment: Antiinflammatory activity in albino rat assessed as inhibition of carrageenan-induced paw edema at 15 mg/kg, po; assay type: functional; method in brief: as §3
[25] = tested on: Mus musculus; experiment: Analgesic activity in albino mouse assessed as decrease in acetic acid-induced writhing at 8.59 mg/kg, po administered 1 hr prior to acetic acid challenge relative to control; assay type: functional; method in brief: as §2
[26] = tested on: Mus musculus; experiment: Analgesic activity in albino mouse assessed as decrease in acetic acid-induced writhing at 10.24 mg/kg, po administered 1 hr prior to acetic acid challenge relative to control; assay type: functional; method in brief: as §2
[27] = tested on: Mus musculus; experiment: Analgesic activity in albino mouse assessed as decrease in acetic acid-induced writhing at 8.04 mg/kg, po administered 1 hr prior to acetic acid challenge relative to control; assay type: functional; method in brief: as §2

Row | SMILES | inhibition in vivo at 29 µmol/kg [1] [%] | inhibition in vivo at 29 µmol/kg [2] [%] | inhibition in vivo at 29 µmol/kg [3] [%] | relative potency at 29 µmol/kg [4] | UI [5] | inhibition in vivo at 29 µmol/kg [6] [%] | further results
1 | CCN1C(=S)N2CCCC2c2c1ncn(C)c2=N (stereo unspecified) | 11.5 | 11.2 | 9.93 | 0.36 | Non-toxic | 14.1 | inhibition in vivo at 7.63 mg/kg [7]: 97.6%
2 | NC1=C(/C(N)=N\O)C2CCCN2C(=O)N1c1ccccc1 (stereo unspecified) | 21.6 | 4.45 | 27.3 | 1 |  | 14.9 | inhibition in vivo at 8.33 mg/kg [8]: 85.9%
3 | N#CC1=C(NCCN)N(c2ccccc2)C(=O)N2CCCC12 (stereo unspecified) | 25.9 | 15.7 | 16.9 | 0.61 |  | 27.3 | inhibition in vivo at 0.8 mg/kg [9]: 81.3%; inhibition in vivo at 1 mg/kg [10]: 90.6%; IC50 [11]: 0.402 mg/kg; inhibition in vivo at 0.4 mg/kg [12]: 49.4%; inhibition in vivo at 2 mg/kg [13]: 94.4%; inhibition in vivo at 8 mg/kg [14]: 96.4%; inhibition in vivo at 8.68 mg/kg [15]: 96.3%; inhibition in vivo at 4 mg/kg [16]: 96%
4 | CCO/C=N/C1=C(C#N)C2CCCN2C(=O)N1c1ccccc1 (stereo unspecified) | 5.78 | 22.4 | 4.96 | 0.18 | Non-toxic | 9.12 | inhibition in vivo at 9 mg/kg [17]: 69.8%
5 | N#Cc1c2n(c(=O)n(-c3ccccc3)/c1=N/c1cccc(C(F)(F)F)c1)CCC2 | 8.63 | 8.97 | 9.31 | 0.34 |  | 7.44 | inhibition in vivo at 11.49 mg/kg [18]: 63.8%
6 | C/N=c1/c(C#N)c2n(c(=O)n1-c1ccccc1)CCC2 | 30.2 | 19.1 | 34.8 | 1.27 | Non-toxic | 26.5 | inhibition in vivo at 25 mg/kg [19]: 62.7%; IC50 [20]: 17.77 mg/kg; inhibition in vivo at 10 mg/kg [21]: 36%; inhibition in vivo at 20 mg/kg [22]: 50.8%; inhibition in vivo at 7.69 mg/kg [23]: 74%; inhibition in vivo at 15 mg/kg [24]: 43%
7 | N#Cc1c2n(c(=O)n(-c3ccccc3)/c1=N\CCO)CCC2 | 25.9 | 5.6 | 27.3 | 1 | Non-toxic | 22.3 | inhibition in vivo at 8.59 mg/kg [25]: 87.8%
8 | N#Cc1ccc(/N=c2\c(C#N)c3n(c(=O)n2-c2ccccc2)CCC3)cc1 | 28.1 | 16.9 | 23.6 | 0.86 | Non-toxic | 28.1 | inhibition in vivo at 10.24 mg/kg [26]: 82.9%
9 | CCN1C(=S)N2CCCC2c2c1ncn(CC)c2=N (stereo unspecified) | 10.8 | 11.6 | 9.91 | 0.36 |  | 11.6 | inhibition in vivo at 8.04 mg/kg [27]: 75.9%
